Compound activity deposited in PubChem BioAssay by Broad Institute.
DENV2 CPE – inhibitors of DENV2 cytopathic effect; DENV2-infected cells, cytopathic effect rescue, plate reader; CPE inhibition, % at 9.99 µM; 350,000 compounds, 1.7% hits; in the data active = CPE inhibition above about 20%, passing the limit was not always enough; inconclusive = no clear call, values can overlap the other calls; tested in BHK-21 cells;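 note: 0% = median of neutral control wells and 100% = median of positive control wells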
PglD DTNB – inhibitors of Campylobacter jejuni PglD acetyltransferase. purified PglD enzyme, DTNB colorimetric CoA detection. inhibition, % at 12.5 µM. 360,000 compounds, 0.098% hits; in the data active = inhibition above about 16%, passing the limit was not always enough; inconclusive = no clear call, values can overlap the other calls
SIRT5 block – sirtuin-5 (human) deacylase inhibition; Purified SirT5, succinyl-peptide AMC, trypsin-coupled fluorescence; inhibition, % at 15 µM; 330,000 compounds, 1.1% hits; in the data active = inhibition above about 15%; inconclusive = no clear call, values can overlap the other calls
ERAP1 inh – ERAP1 (human) enzyme inhibition. AID 652197. recombinant ERAP1, Leu-AMC fluorescence, 60 min. 340,000 compounds, 0.15% hits. inhibition, % at 10.7 µM;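 active = mean replicate inhibition of at least 30%, or all replicates individually reaching that 30% level; inactive = mean below 30% and not every replicate reaching it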;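 note: 0% = neutral control wells and 100% = L-leucinethiol positive control wells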
Target sequence (Q9NZ08 whole entry, looked up): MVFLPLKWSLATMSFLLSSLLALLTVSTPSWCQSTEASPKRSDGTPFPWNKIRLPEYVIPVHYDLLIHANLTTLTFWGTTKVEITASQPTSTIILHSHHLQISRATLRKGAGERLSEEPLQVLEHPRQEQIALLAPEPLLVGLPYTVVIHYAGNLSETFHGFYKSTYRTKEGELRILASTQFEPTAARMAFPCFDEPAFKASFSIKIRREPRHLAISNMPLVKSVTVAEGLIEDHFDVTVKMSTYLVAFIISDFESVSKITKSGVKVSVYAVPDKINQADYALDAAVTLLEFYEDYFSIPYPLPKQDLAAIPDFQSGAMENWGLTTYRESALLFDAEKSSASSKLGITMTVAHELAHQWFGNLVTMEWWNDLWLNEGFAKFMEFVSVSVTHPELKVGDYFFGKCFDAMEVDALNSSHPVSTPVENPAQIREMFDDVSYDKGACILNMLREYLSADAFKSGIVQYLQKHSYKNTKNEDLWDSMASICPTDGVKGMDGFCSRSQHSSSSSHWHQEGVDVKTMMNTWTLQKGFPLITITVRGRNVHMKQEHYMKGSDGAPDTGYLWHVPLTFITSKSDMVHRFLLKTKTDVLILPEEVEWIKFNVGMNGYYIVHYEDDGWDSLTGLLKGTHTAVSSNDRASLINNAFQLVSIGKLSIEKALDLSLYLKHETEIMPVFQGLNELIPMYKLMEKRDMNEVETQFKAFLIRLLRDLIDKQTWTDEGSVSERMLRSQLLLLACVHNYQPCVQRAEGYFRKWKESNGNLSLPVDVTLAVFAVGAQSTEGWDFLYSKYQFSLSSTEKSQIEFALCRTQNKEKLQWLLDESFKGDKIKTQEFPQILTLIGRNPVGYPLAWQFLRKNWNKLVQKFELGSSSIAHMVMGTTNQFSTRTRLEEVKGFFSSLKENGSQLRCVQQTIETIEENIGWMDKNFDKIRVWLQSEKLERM
E-selectin induc – induces E-selectin expression in human endothelial cells. 260,000 compounds, 0.37% hits. activation, % at 7.58 µM. AID 686992. P16581. HUVEC E-selectin immunofluorescence imaging; normalized: neutral wells 0, TNF-alpha wells 100;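 active = mean E-selectin-positive cell signal at least 10% of the positive control, reached in at least 60% of replicates, without over 20% cell loss; inconclusive = no rule given, readout overlaps actives, possibly toxicity-flagged; inactive = the rest, including those meeting only one limit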
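Test system: HUVEC | Signal: Immunofluorescence imaging | Read-out: Percent E-selectin-positive cells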
The depositor's hits bear a star; u = inconclusive; x = no result shown. Shown are actives, neighbours in structure and some others; about 2.5% of the full set was active somewhere.

SMILES	DENV2 CPE	PglD DTNB	SIRT5 block	ERAP1 inh	E-selectin induc
CCOc1ccc(/C=C2\SC(=S)N(CCC(=O)Nc3cccc(C(=O)O)c3)C2=O)cc1	32*	-12	1	-1	0
COc1ccc(S(=O)(=O)N(C)C[C@H]2OCCCC[C@@H](C)Oc3ccc(NS(=O)(=O)c4ccc(Cl)cc4)cc3C(=O)N([C@H](C)CO)C[C@@H]2C)cc1	11	x	1	0	0
Cc1cc(C(=O)Nc2cccc3c2O[C@@H](CN(C)Cc2ccc(C(=O)O)cc2)[C@@H](C)CN([C@H](C)CO)C3=O)n(C)n1	50*	2	-4	-1	-3
Cc1noc(C)c1S(=O)(=O)Nc1ccc2c(c1)C(=O)N([C@H](C)CO)C[C@H](C)[C@H](CN(C)Cc1ccc(C(=O)Nc3ccccc3N)cc1)O2	24*	x	2	-1	0
COCCNC(=O)C[C@@H]1CC[C@H](NC(=O)NC2CCCC2)[C@@H](CO)O1	22*	0	0	-1	1
CN(CC(=O)Nc1ccccc1C(=O)NC1CC1)Cc1ccccc1F	78*	x	-4	-4	x
CC(Sc1nc(-c2ccc(F)cc2)cs1)C(=O)N1c2ccccc2CC1C (stereo not drawn)	-3	x	26*	0	x
COc1cccc(-c2ccc([C@H]3[C@H]4CNCC(=O)N4[C@H]3CO)cc2)c1	22*	x	4	0	0
C[C@@H]1CCCCO[C@@H](CN(C)S(=O)(=O)c2ccc(F)cc2)[C@H](C)CN([C@H](C)CO)C(=O)c2cc(NC(=O)Nc3ccc(C(F)(F)F)cc3)ccc2O1	-4	3	15*	-2	x
COc1ccc(COC(=O)C2=C(C)NC(=O)NC2c2ccccc2F)cc1 (stereo not drawn)	39*	3	2	-1	-2
CCOc1cccc(CN2CCC(N3CCC(C(=O)NCC4CCCO4)CC3)CC2)c1 (stereo not drawn)	-4	10	21*	-1	x
C[C@H](CO)N1C[C@H](C)[C@H](CN(C)CC2CCCCC2)OCCCC[C@H](C)Oc2ccc(NC(=O)Nc3ccc(F)cc3)cc2C1=O	25*	-1	-10	2	0
Cc1ccc(S(=O)(=O)Nc2ccc3c(c2)C(=O)N([C@H](C)CO)C[C@H](C)[C@H](CN(C)S(=O)(=O)c2ccc(Cl)cc2)OCCCC[C@H](C)O3)cc1	-15	4	x	x	1
CSC1=NSC2=NC(=O)/C(=C/c3coc4ccc(O)cc4c3=O)C(=N)N12	x	x	21*	1	x
CC1(C)CC(=O)C2=C(C1)c1c(ccc3ccccc13)NC2c1cc([N+](=O)[O-])cc([N+](=O)[O-])c1O (stereo not drawn)	0	x	17*	3	x
CCOC(=O)C1(Cc2ccccc2C)CCCN(C(=O)c2cc(C3CC3)[nH]n2)C1 (stereo not drawn)	26*	8	-5	0	7
CCN(C)C1CN(Cc2cn(Cc3ccc(F)cc3)nn2)S(=O)(=O)C1 (stereo not drawn)	46*	x	-2	3	0
CC1=CN2CC(O)CN=C2C=C1 (stereo not drawn)	x	-1	x	x	x
CCc1cc2c(cc3c(=O)n(CC(=O)NCCCN4CC(C)CC(C)C4)ncn32)s1 (stereo not drawn)	64*	-5	0	3	0
C(CCN1CCOCC1)CN1CCOCC1	12	-5	x	-1	0
COc1ccc(NC(=O)Nc2ccc3c(c2)C(=O)N([C@H](C)CO)C[C@@H](C)[C@@H](CN(C)Cc2ccncc2)O3)cc1	6	10	-2	2	5
CCCNC(=O)C[C@H]1C[C@H]2c3cc(NC(=O)CN(C)C)ccc3O[C@H]2[C@H](CO)O1	-4	0	x	x	0
CC1CCC(NC(=O)CN2C(=O)NC3(CCCCCC3)C2=O)CC1 (stereo not drawn)	2	1	16*	6	-3
COc1ccc(-n2c(C)c(C(C)=O)c3cc(OC(C)=O)ccc32)cc1	2	3	1	0	x
COCC#Cc1ccc2c(c1)O[C@@H](CN(C)C)[C@H](C)CN([C@H](C)CO)S2(=O)=O	-6	0	0	0	0
SMILES	DENV2 CPE	PglD DTNB	SIRT5 block	ERAP1 inh	E-selectin induc
O=C1CSC2=NC3(CO)Oc4ccccc4[C@H]([C@H]3CO)N12	27*	1	0	-2	x
Cc1ccc(/C(O)=C2\C(=O)C(=O)N(C)C2c2ccccc2)cc1 (stereo not drawn)	39*	6	x	1	0
COCC(=O)N[C@@H]1CC[C@H](CC(=O)NCc2ccccc2OC)O[C@@H]1CO	9	5	16*	4	0
C[C@@H]1CN([C@H](C)CO)C(=O)Cc2cc(NS(=O)(=O)c3ccccc3)ccc2O[C@H]1CN(C)Cc1ccc(Cl)c(Cl)c1	33*	-3	18*	2	0
COc1cccc(NC(=O)N2CC(=O)N3[C@H](C2)[C@H](c2ccc(C#CCC4CCCC4)cc2)[C@@H]3CO)c1	15	x	25*	-1	0
COc1ccc(C(=O)C2CCCN(Cc3cc(C)c(O)c(C)c3)C2)c(OC)c1 (stereo not drawn)	7	6	7	0	x
CCCN1C[C@H](C)[C@@H](OC)CN(C)C(=O)c2cc(NC(=O)c3ccc(F)cc3)ccc2OC[C@H]1C	47*	1	8	0	1
C[C@@H]1CN([C@@H](C)CO)C(=O)c2cc(-c3ccccc3F)cnc2O[C@@H]1CN(C)C(=O)c1ccccn1	19	1	0	0	0
Cc1cc(C)n(CCC(=O)N2c3ccccc3CC2C)n1 (stereo not drawn)	-3	-2	17*	8	x
O=C(c1cc(C2CC2)on1)N1CCCC(N2CCN(c3cccc(C(F)(F)F)c3)CC2)C1 (stereo not drawn)	30*	3	-11	-2	0
CO[C@H]1CN(C)C(=O)c2cc(NS(=O)(=O)c3ccccc3)ccc2OC[C@@H](C)N(C)C[C@@H]1C	x	x	x	x	0
C[C@@H]1CCCCO[C@H](CN(C)C(=O)Cc2ccccc2)[C@H](C)CN([C@@H](C)CO)C(=O)c2cc(NC(=O)CCCN(C)C)ccc2O1	5	-2	-4	0	0
CC(C)(C)n1nnnc1C(c1cccs1)N1CCN(C(=O)c2ccco2)CC1 (stereo not drawn)	x	2	x	x	x
CC1CCCCN1C(=O)CCNC(=O)Cn1cnc2ccccc2c1=O (stereo not drawn)	0	1	10	1	2
COc1ccccc1-c1ccc([C@@H]2[C@@H](CO)N(C(=O)C3CC3)C23CN(C(C)=O)C3)cc1	79*	x	0	-1	0
O=C1/C(=C/C=C/c2ccco2)SC(=S)N1c1ccc(O)cc1	1	x	14	0	2
CS(=O)(=O)N1CCc2cc(C(=O)NC3CC3)ccc21	2	x	7	-1	27*
CCOc1cc(N2CCOCC2)c(OCC)cc1NC(=O)CN1CCN(Cc2ccc3c(c2)OCO3)CC1	29*	x	-2	5	0
COc1ccc(S(=O)(=O)N2CCN(CCOc3ccc(Br)cc3)CC2)cc1OC	-14	-1	-1	-6	x
